Assay outcomes as filed in PubChem.
DAGLB inh – DAGLB lipase inhibitors, primary screen, biochemical, fluorescence, HTS; Diacylglycerol lipase-beta (Homo sapiens), Q8NCG7; HEK293T DAGLB membrane lysate, EnzChek fluorogenic substrate; inhibition, % at 5.17 µM; 340,000 tested, 0.059% active; AID 504411, 2011; in the data active = inhibition above about 34%;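 also: 0% = enzyme with vehicle and 100% = wells lacking enzyme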
Target sequence (Q8NCG7 whole entry, looked up): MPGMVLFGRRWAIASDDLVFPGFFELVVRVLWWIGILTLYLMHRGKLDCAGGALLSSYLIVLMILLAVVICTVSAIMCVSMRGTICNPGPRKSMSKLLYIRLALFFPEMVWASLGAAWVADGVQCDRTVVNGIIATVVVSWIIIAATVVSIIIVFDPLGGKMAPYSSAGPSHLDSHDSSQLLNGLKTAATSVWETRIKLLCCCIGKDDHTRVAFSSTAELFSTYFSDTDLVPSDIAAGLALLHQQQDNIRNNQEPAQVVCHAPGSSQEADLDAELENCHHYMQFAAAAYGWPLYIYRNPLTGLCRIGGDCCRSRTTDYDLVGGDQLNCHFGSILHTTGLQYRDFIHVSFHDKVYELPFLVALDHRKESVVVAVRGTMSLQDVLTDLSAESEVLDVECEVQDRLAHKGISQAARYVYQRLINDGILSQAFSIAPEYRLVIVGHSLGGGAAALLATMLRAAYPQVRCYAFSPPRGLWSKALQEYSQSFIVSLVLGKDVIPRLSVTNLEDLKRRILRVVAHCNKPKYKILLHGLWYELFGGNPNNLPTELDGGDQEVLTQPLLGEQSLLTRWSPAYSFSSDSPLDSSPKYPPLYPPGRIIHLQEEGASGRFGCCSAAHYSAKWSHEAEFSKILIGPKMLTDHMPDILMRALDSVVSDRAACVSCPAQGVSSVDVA
sPLA2-III inh – human group III sPLA2 inhibitors, primary screen, biochemical, QFRET, BODIPY PC-A2 liposome substrate; Group 3 secretory phospholipase A2 (Homo sapiens), Q9NZ20; inhibition, % at 12.2 µM; QFRET BODIPY PC-A2 liposome hydrolysis, fluorescence; 370,000 tested, 0.56% active;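 active = inhibition above mean plus 3 SD of compounds lying within the high and low control bounds, cut at about 19% in these data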;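 also: 0% = median of test compound wells and 100% = no enzyme DMSO wells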
PLCg1 inh – PLC-gamma1 enzyme inhibitors, primary screen, biochemical, fluorescence, purified enzyme; inhibition, % at 12.2 µM; fluorogenic substrate; 370,000 tested, 0.84% active; in the data active = inhibition above about 9.5%
TbMetRS inhib – T. brucei MetRS inhibitors, primary screen, biochemical, luminescence. 360,000 tested, 0.4% active. methionyl-tRNA synthetase (Trypanosoma brucei brucei). inhibition, % at 11.9 µM. purified T. brucei MetRS, ATP depletion, Kinase-Glo luminescence;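 active = inhibition above a per-plate cutoff of the control wells' mean inhibition plus 3 SD, cut at about 5.5% in these data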;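 also: 0% = DMSO wells median and 100% = median of wells with control inhibitor compound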
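Material: T. brucei methionyl-tRNA synthetase, purified; reagent: substrates ATP, L-methionine and bulk Escherichia coli tRNA; dosing: 11.9 µM single point; timing: 15 min plus 2 h at 25 °C; detection: luminescence of leftover ATP; evaluation: % inhibition; control set: DMSO-only wells as low control; replicates: singlicate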
PLC-beta3 inh – human PLC-beta3 inhibitors, primary screen, biochemical, fluorescence; 1-phosphatidylinositol 4,5-bisphosphate phosphodiesterase beta-3 (Homo sapiens), Q01970; Purified PLC-beta3, fluorogenic substrate; inhibition, % at 12.2 µM; 370,000 tested, 0.18% active; AID 720704, 2013; in the data active = inhibition above about 11%;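 also: 0% = median of compound wells on plate and 100% = full blocker control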
Numbers without * were called inactive. Compounds with a hit are over-represented: about 1.9% of the library has one in this group of screens.

What do the screens show for `CCC1CCC/C1=N\NC(=O)c1ccccc1C` (stereo not given)?
DAGLB inh: 0; sPLA2-III inh: -3; PLCg1 inh: 10*; TbMetRS inhib: -1; PLC-beta3 inh: 7

What do the screens show for `CCOC(=O)c1c(C)[nH]c(C)c1C(=O)CSc1nc2ccccc2n1CCC#N`?
DAGLB inh: -3; sPLA2-III inh: 1; PLCg1 inh: 2; TbMetRS inhib: 0; PLC-beta3 inh: 1

How did CC(=O)OCC1OC(n2ccc(=O)[nH]c2=O)C(O)C1O (stereo not given) do in these assays?
DAGLB inh: -2; sPLA2-III inh: 0; PLCg1 inh: 4; TbMetRS inhib: 0; PLC-beta3 inh: 3

What do the screens show for `COc1ccc(NC(=O)CC2C(=O)N(c3ccc(OC)cc3)C(=S)N2NC(=O)c2cccc(F)c2)cc1` (stereo not given)?
DAGLB inh: -1; sPLA2-III inh: -68; PLCg1 inh: 1; TbMetRS inhib: 1; PLC-beta3 inh: 3

What do the screens show for `CSc1ccc(S(=O)(=O)NCc2ccc(Cl)cc2Cl)cc1`?
DAGLB inh: -9; sPLA2-III inh: -25; PLCg1 inh: 2; TbMetRS inhib: 7.5*; PLC-beta3 inh: 0

What do the screens show for `OCCNc1nc(Nc2ccc(O)cc2)nc2ccccc12`?
DAGLB inh: -1; sPLA2-III inh: 0; PLCg1 inh: 5; TbMetRS inhib: 5; PLC-beta3 inh: -5

How did OCC1OC(C(N=Nc2ccccc2)=NNc2ccccc2)C(O)C1O (stereo not given) do in these assays?
sPLA2-III inh: 20*; PLCg1 inh: -3; PLC-beta3 inh: -10

What do the screens show for `COc1ccc(N2C(=O)c3n[nH]c(C(C)C)c3C2c2ccc(C)cc2)cc1` (stereo not given)?
sPLA2-III inh: -13; PLCg1 inh: 2; PLC-beta3 inh: -1

Results for CC1=C(O)C(=O)C(C2=C(O)C(=O)C(C)=C(O)C2=O)=C(O)C1=O ?
DAGLB inh: -5; sPLA2-III inh: 4; PLCg1 inh: 47*; TbMetRS inhib: 1; PLC-beta3 inh: 4

What do the screens show for `Fc1ccc(C(c2nnnn2Cc2cccs2)N2CCN(c3ccccc3)CC2)cc1` (stereo not given)?
DAGLB inh: -10; sPLA2-III inh: -1; PLCg1 inh: 3; TbMetRS inhib: -1; PLC-beta3 inh: 2

Results for Cc1cccc(Cn2cc(COC(=O)N(C)Cc3ccccc3)nn2)c1 ?
sPLA2-III inh: 4; PLCg1 inh: -2; PLC-beta3 inh: -5

Results for COc1cccc(-n2cn[nH]c2=S)c1 ?
DAGLB inh: 0; sPLA2-III inh: -1; PLCg1 inh: 0; TbMetRS inhib: 0; PLC-beta3 inh: -3

How did CCOC(=O)C1=CCN(S(=O)(=O)c2ccc(Br)cc2)C1c1cccc(F)c1 (stereo not given) do in these assays?
sPLA2-III inh: -2; PLCg1 inh: 0; PLC-beta3 inh: 0

Results for O=C(C1CCCN1S(=O)(=O)c1cccc([N+](=O)[O-])c1)N1CCN(c2ccccc2)CC1 (stereo not given) ?
sPLA2-III inh: -1; PLCg1 inh: 4; PLC-beta3 inh: 5

Results for O=C(NCCOC(=O)c1ccccc1C(=O)OCCNC(=O)c1cccnc1)c1cccnc1 ?
DAGLB inh: 0; sPLA2-III inh: 2; PLCg1 inh: 8; TbMetRS inhib: 0; PLC-beta3 inh: 12*

Results for COc1ccc(N2C[C@@]3(O)CC[C@@H](O)[C@@H](OC)[C@@H]3[C@@]2(C)[C@H](O)CC=C(C)C)cc1 ?
sPLA2-III inh: -5; PLCg1 inh: -6; PLC-beta3 inh: -6

How did O=S(=O)(c1ccccc1F)n1c(CN2CCOCC2)nc2ccccc21 do in these assays?
sPLA2-III inh: -4; PLCg1 inh: 0; PLC-beta3 inh: -1

How did CC(NC(=O)CNC(=S)N(Cc1ccccc1)Cc1cccnc1)c1ccccc1 (stereo not given) do in these assays?
DAGLB inh: 2; sPLA2-III inh: -1; PLCg1 inh: 1; TbMetRS inhib: -1; PLC-beta3 inh: -3

Results for COc1ccc(N2C(=O)CC(NCc3cccs3)C2=O)cc1 (stereo not given) ?
DAGLB inh: -4; sPLA2-III inh: 7; PLCg1 inh: 11*; TbMetRS inhib: 0; PLC-beta3 inh: 5

Results for COC(=O)[C@]12C[C@H](CC(=O)NCC3CCCCC3)C(=O)N(Cc3ccc(Cl)cc3Cl)C1=C[C@H](COCc1ccccc1)O[C@@H]2C ?
sPLA2-III inh: 5; PLCg1 inh: 0; PLC-beta3 inh: 1

How did C[C@@]12C(=O)N(CC3CCCO3)CC(=O)N1[C@H]1c3cc(Cl)ccc3OC[C@@H]1[C@@H]2c1ccccc1 (stereo not given in full) do in these assays?
DAGLB inh: -1; sPLA2-III inh: -9; PLCg1 inh: 10*; TbMetRS inhib: 0; PLC-beta3 inh: 1

What do the screens show for `C=CCN1[C@@H](CC(C)C)COc2cc(N3CCSCC3)ccc2S1(=O)=O`?
sPLA2-III inh: -4; PLCg1 inh: 2; PLC-beta3 inh: 2

Results for c1ccc(CN2CCN(c3ncnc4c3[nH]c3ccccc34)CC2)cc1 ?
DAGLB inh: -3; sPLA2-III inh: -14; PLCg1 inh: -56; TbMetRS inhib: 6.2*; PLC-beta3 inh: -79

Results for O=C(CSc1nc2ccccc2[nH]1)Nc1ccc(F)cc1 ?
DAGLB inh: -2; sPLA2-III inh: -6; PLCg1 inh: -4; TbMetRS inhib: 17*; PLC-beta3 inh: -3

What do the screens show for `Cc1cccc(NC(=S)N=Nc2c(O)n(CN3CCOCC3)c3ccccc23)c1C`?
DAGLB inh: 9; sPLA2-III inh: 23*; PLCg1 inh: 7; TbMetRS inhib: 0; PLC-beta3 inh: 4

What do the screens show for `CN(C(=O)[C@@H](C1CC1)[C@@H](O)c1ccc2ccccc2c1)c1ccccc1`?
sPLA2-III inh: 0; PLCg1 inh: 10*; PLC-beta3 inh: 0

Results for CCCC(=O)NC(c1ccc(Cl)cc1Cl)c1ccc2cccnc2c1O (stereo not given) ?
DAGLB inh: 3; sPLA2-III inh: 26*; PLCg1 inh: -28; TbMetRS inhib: -1; PLC-beta3 inh: -20

How did Cc1c([N+](=O)[O-])cc(C(=O)N2CCOCC2)cc1[N+](=O)[O-] do in these assays?
DAGLB inh: 0; sPLA2-III inh: 5; PLCg1 inh: 2; TbMetRS inhib: 0; PLC-beta3 inh: 1

What do the screens show for `COCCNc1nc(N)c([N+](=O)[O-])c(NCc2ccccc2)n1`?
DAGLB inh: 0; sPLA2-III inh: -1; PLCg1 inh: 7; TbMetRS inhib: 0; PLC-beta3 inh: 0

What do the screens show for `COCCNC(=S)N(C)[C@H]1C[C@H]2c3[nH]c4c(-c5ccccc5)cccc4c3CCN2C[C@H]1[C@H](C)O`?
sPLA2-III inh: 0; PLCg1 inh: -475; PLC-beta3 inh: inactive

How did CCCCCCCCN1C(=O)N2Cc3ccccc3C2CS1(=O)=O (stereo not given) do in these assays?
sPLA2-III inh: 0; PLCg1 inh: -2; PLC-beta3 inh: 0

How did CCn1c(COc2ccccc2)nnc1SCc1ccc(C#N)cc1 do in these assays?
DAGLB inh: -4; sPLA2-III inh: -4; PLCg1 inh: 9.6*; TbMetRS inhib: -1; PLC-beta3 inh: 6

Results for O=C(NCCc1ccc(F)cc1)Nc1ccccc1 ?
DAGLB inh: 0; sPLA2-III inh: 1; PLCg1 inh: 1; TbMetRS inhib: 1; PLC-beta3 inh: -3
